From ChEMBL document CHEMBL1134344, “Crystal structure of human cyclin-dependent kinase 2 in complex with the adenine-derived inhibitor H717” (J Med Chem, 2001)

Key:
[1] = biological target: Cyclin-dependent kinase 1/cyclin B (Homo sapiens, UniProt P06493); assay: Inhibition of human cyclic dependent kinase 1 (CDK1)/cyclin B; assay type: protein-complex assay
[2] = tested on: HCT-15; assay: Inhibition of HCT-15 human colon tumor cell proliferation; assay type: functional, cell-based
Method in brief: (§1)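 Tumor cells harvested with trypsin-EDTA, trypan-blue-excluding cells counted, plated and left overnight at 37 °C; drug diluted in culture medium and added for 72 h (three days). Medium then removed, plates frozen at -80 °C ≥30 min, thawed, and CyQUANT-GR in lysis buffer added for 3-5 min at room temperature.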

[3] = tested on: DMS-114; assay: Inhibition of DMS114 human lung tumor cell proliferation; assay type: functional, cell-based; method in brief: as §1
[4] = tested on: HT-29; assay: Inhibition of HT-29 human colon tumor cell proliferation; assay type: functional, cell-based; method in brief: as §1
[5] = tested on: MDA-MB-231; assay: Inhibition of MDA-MB-231 human breast tumor cell proliferation; assay type: functional, cell-based; method in brief: as §1
[6] = biological target: Cyclin-dependent kinase 4/cyclin D1 (Homo sapiens, UniProt P11802); assay: Inhibition of cyclic dependent kinase 4 (CDK4)/cyclin D1; assay type: protein-complex assay
Method in brief: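 Human CDK4 and cyclin D1 coexpressed in Sf9 cells (baculovirus, MOI 0.1 each, 72 h); 0.1 ng enzyme from clarified lysate. Substrate GST-Rb (0.5 µg) on glutathione-Sepharose beads. ATP 10 µM plus [γ33P]ATP; 30 min at 30 °C. Filtration, TNEN washes, scintillation counting; IC50 from increasing drug concentrations.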

[7] = tested on: DU-145; assay: Inhibition of DU-145 human prostate tumor cell proliferation; assay type: functional, cell-based; method in brief: as §1
[8] = tested on: A549; assay: Inhibition of A549 human lung tumor cell proliferation; assay type: functional, cell-based; method in brief: as §1
[9] = tested on: PC-3; assay: Inhibition of PC-3 human prostate tumor cell proliferation; assay type: functional, cell-based; method in brief: as §1
[10] = biological target: Cyclin-dependent kinase 2/cyclin E (Homo sapiens, UniProt P24941); assay: Inhibition of cyclic dependent kinase 2 (CDK2)/cyclin E; assay type: protein-complex assay
[11] = tested on: MCF7; assay: Inhibition of MCF-7 human breast tumor cell proliferation; assay type: functional, cell-based; method in brief: as §1

Cyclin-dependent kinase 4/cyclin D1, sequence (P11802 whole entry): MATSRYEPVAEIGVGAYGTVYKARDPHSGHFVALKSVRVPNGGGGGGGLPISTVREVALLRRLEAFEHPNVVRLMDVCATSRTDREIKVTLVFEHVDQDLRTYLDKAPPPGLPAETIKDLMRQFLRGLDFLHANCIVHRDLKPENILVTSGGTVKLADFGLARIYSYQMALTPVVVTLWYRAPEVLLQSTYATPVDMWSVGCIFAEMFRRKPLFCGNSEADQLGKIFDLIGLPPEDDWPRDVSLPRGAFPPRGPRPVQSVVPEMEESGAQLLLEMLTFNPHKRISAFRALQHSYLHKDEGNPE
Cyclin-dependent kinase 4/cyclin D1, sequence (P24385 whole entry, further chain): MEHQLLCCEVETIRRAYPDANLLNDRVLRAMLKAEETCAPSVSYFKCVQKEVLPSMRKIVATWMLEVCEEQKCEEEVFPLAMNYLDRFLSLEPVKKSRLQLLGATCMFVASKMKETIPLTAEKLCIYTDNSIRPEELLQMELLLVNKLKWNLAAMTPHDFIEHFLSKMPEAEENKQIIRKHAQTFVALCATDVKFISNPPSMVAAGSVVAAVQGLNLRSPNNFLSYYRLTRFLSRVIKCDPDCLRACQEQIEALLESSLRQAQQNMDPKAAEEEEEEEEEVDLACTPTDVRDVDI

Structure (SMILES)	IC50 [1] [nM]	IC50 [2] [nM]	IC50 [3] [nM]	IC50 [4] [nM]	IC50 [5] [nM]	IC50 [6] [nM]	IC50 [7] [nM]	IC50 [8] [nM]	IC50 [9] [nM]	IC50 [10] [nM]	IC50 [11] [nM]
N[C@H]1CC[C@H](Nc2nc(NCc3ccccc3)c3ncn(C4CCCC4)c3n2)CC1	52										
C[C@H](Nc1nc(N[C@H]2CC[C@H](N)CC2)nc2c1ncn2C1CCCC1)c1ccccc1	2000	8600	6600	5700	5200	8800	5600	6100	3900	720	3300
N[C@H]1CC[C@H](Nc2nc(NCC3CC3)c3ncn(C4CCCC4)c3n2)CC1	70	3300	1400	2000	1700	780	1300	1600	600	24	1300
N[C@H]1CC[C@H](Nc2nc(NCc3cccc(I)c3)c3ncn(C4CCCC4)c3n2)CC1	226	2100	1000	1200	1000	2000	1600	1000	1400	50	600
